Measurements of several laboratories.
Lines come from different studies, so protocols differ.
Target: Mitogen-activated protein kinase 1 (MAPK1, Homo sapiens, UniProt P28482)

SMILES | effect on | action | method | concentration | endpoint | result
Cc1ccc(NC(=O)c2ccc(CN3CCN(C)CC3)cc2)cc1Nc1nc(-c2cccnc2)cs1 | cell-free assay |  |  | 0.5 µM | remaining signal | 91.6%
COc1cc2ncnc(Nc3ccc(Oc4ccccc4)cc3C)c2cc1OC | enzyme activity | inhibitor |  | 1 µM | inhibition | -2%
Oc1cccc(-c2nc(N3CCOCC3)c3oc4ncccc4c3n2)c1 | enzyme activity | inhibitor |  | 10 µM | remaining activity | 106%
COc1cc2ncnc(Nc3ccc(F)c(Cl)c3)c2cc1OCCCN1CCOCC1 | cell-free assay |  |  | 0.5 µM | remaining signal | 103%
C[C@H](c1ccc(F)cc1)N(Cc1cccc(C(=O)O)c1)C(=O)c1cnc2ccccc2c1 | cell-free assay |  | competition with immobilised ligand | 1 µM | remaining binding | 99%
O=C(Nc1cnn(-c2csc(C(=O)NC3COC3)c2)c1)Nc1c(F)cccc1Cl | enzyme activity | inhibitor |  | 5 µM | remaining activity | 85.9%
Cc1ccc(-n2nc(C(C)(C)C)cc2NC(=O)Nc2ccc(OCCN3CCOCC3)c3ccccc23)cc1 | enzyme activity | inhibitor |  | 10 µM | inhibition | -10%
CC(C)(C)c1nc2c(s1)c1nc(N)ncc1c1ccc(NS(=O)(=O)c3c(F)cccc3F)c(F)c12 | enzyme activity | inhibitor | radiometric | 1 µM | remaining activity | 99%
CCCOc1ccc(OC)c(F)c1C(=O)c1ccc(C(=O)N[C@@H]2CNC[C@H]2NC(=O)c2ccc3[nH]ncc3c2)cc1 | enzyme activity | inhibitor |  | 10 µM | remaining activity | 86%
CC(C)(O)[C@H]1CC[C@H](Nc2ccc3ncc(-c4cccc(C(F)(F)F)c4)n3n2)CC1 | enzyme activity | inhibitor |  | 1 µM | remaining activity | 96%
CCN(CC)CCNC(=O)c1c(C)[nH]c(/C=C2\C(=O)Nc3ccc(F)cc32)c1C | enzyme activity | inhibitor |  | 10 µM | inhibition | 1%
CC(=O)N1CCC(c2ccc(C(=O)NC3=NCCN3)cc2C(F)(F)F)CC1 | cell-free assay |  | competition with immobilised ligand | 1 µM | remaining binding | 100%
Cc1ccc(C(=O)Nc2ccc(CN3CCN(C)CC3)c(C(F)(F)F)c2)cc1C#Cc1cnc2cccnn12 | enzyme activity | inhibitor |  | 23.5 nM | remaining activity | 100%
Cc1ccc(NC(=O)c2ccc(C)c(C(F)(F)F)c2)cc1C#Cc1nn(C2CCC(O)CC2)c2ncnc(N)c12 (stereo not drawn) | cell-free assay |  |  | 10 µM | remaining signal | 108%
CCOCCn1cc(C(=O)Nc2ccc(-n3nc(-c4cccnc4)cc3C(F)(F)F)cn2)ccc1=O | cell-free assay |  | competition with immobilised ligand | 1 µM | remaining binding | 100%
CN(c1ncccc1CNc1nc(Nc2ccc3c(c2)CC(=O)N3)ncc1C(F)(F)F)S(C)(=O)=O | enzyme activity | inhibitor |  | 1 µM | inhibition | 88.1%
Cc1ccc(Nc2nccc(N(C)c3ccc4c(C)n(C)nc4c3)n2)cc1S(N)(=O)=O | enzyme activity | inhibitor |  | 10 µM | inhibition | -2%

SMILES | effect on | action | method | concentration | endpoint | result
COc1cc(Nc2cnc(C#N)c(O[C@H](C)CN(C)C)n2)ncc1-c1cnn(C)c1 | enzyme activity | inhibitor | radiometric | 1 µM | remaining activity | 101%
CCOc1cc(-c2nncn2C)ccc1Nc1ncc2cc(C)nc(NCC(C)(C)C)c2n1 | enzyme activity | inhibitor | FRET | 1 µM | inhibition | < 15%
Cc1ccc(C(=O)NCc2ccsc2)cc1C#Cc1cn(C(C)C)c2ncnc(N)c12 | enzyme activity | inhibitor |  | 1 µM | activity vs control | 98%
COc1cc(/C=C/C(=O)CC(=O)/C=C/c2ccc(O)c(OC)c2)ccc1O | enzyme activity | inhibitor |  | 1 µM | activity vs control | 75%
Cc1cc(-n2nc(Cc3cc(F)cc(C(F)(F)F)c3)nc2C)ccc1C(N)=O | cell-free assay |  | competition with immobilised ligand | 1 µM | remaining binding | 100%
N#CCCc1ccc2c(c1)-c1[nH]c3ccc([N+](=O)[O-])cc3c1CC(=O)N2 | cell-free assay |  |  | 0.5 µM | remaining signal | 119%
CN(C)C1CCN(CC#Cc2nn(C3CCCC3)c3nc(NCc4ccccc4)ncc23)C1 (stereo not drawn) | enzyme activity | inhibitor | FRET | 1 µM | inhibition | 7%
COc1cc(Nc2c(C#N)cnc3cc(OCCCN4CCN(C)CC4)c(OC)cc23)c(Cl)cc1Cl | cell-free assay |  |  | 0.5 µM | remaining signal | 93.7%
CN([C@@H]1CCc2c(CC(=O)O)c3cc(S(C)(=O)=O)ccc3n2C1)S(=O)(=O)c1ccc(F)cc1 | cell-free assay |  | competition with immobilised ligand | 1 µM | remaining binding | 77%
Cn1c(=O)n(-c2ccc(C(C)(C)C#N)cc2)c2c3cc(-c4cnc5ccccc5c4)ccc3ncc21 | enzyme activity | inhibitor |  | 10 µM | remaining activity | 114%
CCc1ccccc1C(=O)Nc1n[nH]c2c(C)c(F)c(C3C(C#N)=C(C)N(C)C(C)=C3C#N)cc12 | cell-free assay |  | competition with immobilised ligand | 1 µM | remaining binding | 86%
CC(C)(C)C(=O)c1sc(NC2CCCCC2)nc1N | enzyme activity | inhibitor |  | 10 µM | remaining activity | 95%
C[C@H](c1ccnc(Nc2nc3ccc(-c4cc(N(C)C)ncn4)cc3[nH]2)c1)N1CCN(C(=O)CC(F)(F)F)CC1 | cell-free assay |  | competition with immobilised ligand | 0.1 µM | remaining binding | 78%
CC/C(=N\NC(=O)NCc1cccc(O)c1)c1ccc(O)c(C)c1O | enzyme activity | inhibitor |  | 0.1 µM | inhibition | -10.1%
COc1ccc2c(c1)O[C@H](c1ccc(OC)c(OC)c1)C[C@@H]2NC(=O)C1(c2ccc3c(c2)OC(F)(F)O3)CC1 | cell-free assay |  | competition with immobilised ligand | 1 µM | remaining binding | 99%
O=C1NC(=O)c2cc(Nc3ccc(F)cc3)c(Nc3ccc(F)cc3)cc21 | cell-free assay |  |  | 0.5 µM | remaining signal | 121%
